Measurements published in paper PMC3979583 (ACS medicinal chemistry letters, 2013).
Read-outs that look alike come from different tables or passages of the source.

Key:
Format in all cases: cell-based
human CB2 receptors = human CB2 receptors (Homo sapiens, UniProt P34972)
[1] = system: osteoclast (OCL) formation; test: osteoclast; conditions: mouse bone marrow mononuclear cells, RANKL plus MCSF
Method in brief: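 Test compound was given at concentrations including 0.1, 1 and 5 μM, alongside a vehicle control. The read-out was inhibition of osteoclastogenesis, expressed as percent suppression of osteoclast formation. Each experiment was run in triplicate, and data were reported as means ± standard deviation.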

cytotoxicity assay = conditions: 5 μM

Sequence of human CB2 receptors (P34972 whole entry): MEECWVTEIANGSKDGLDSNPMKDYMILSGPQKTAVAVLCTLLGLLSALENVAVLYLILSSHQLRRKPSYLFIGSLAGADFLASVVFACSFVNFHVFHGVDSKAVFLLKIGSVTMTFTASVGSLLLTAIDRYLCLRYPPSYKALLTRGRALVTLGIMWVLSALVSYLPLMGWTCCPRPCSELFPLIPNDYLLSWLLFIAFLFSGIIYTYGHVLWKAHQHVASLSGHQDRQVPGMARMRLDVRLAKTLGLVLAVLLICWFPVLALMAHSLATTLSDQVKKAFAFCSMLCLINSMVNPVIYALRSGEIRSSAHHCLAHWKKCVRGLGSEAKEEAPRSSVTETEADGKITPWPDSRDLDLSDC

| functional behaviour at CB2 receptor (human CB2 receptors; based on LANCE signal change) | Structure (SMILES) | functional behaviour at CB2 receptor (human CB2 receptors) | inhibition of osteoclastogenesis (in words) [1] | cytotoxic effects (cytotoxicity assay) |
| --- | --- | --- | --- | --- |
|  | CCN(CC)c1ccc(CN(c2ccccc2)S(=O)(=O)c2ccc(C)cc2)cc1 [Compound 34] | behaved as CB2 receptor inverse agonists | great inhibition of osteoclastogenesis | without showing any cytotoxic effects |
| behaved as CB2 receptor inverse agonists | CCN(CC)c1ccc(CN(c2ccccc2)S(=O)(=O)c2ccc(OC)cc2)cc1 [Compound 39] |  | great inhibition of osteoclastogenesis |  |
| behaved as CB2 receptor inverse agonists | CCN(CC)c1ccc(CN(c2ncc(C)s2)S(=O)(=O)c2ccc(OC)cc2)cc1 [Compound 45] |  | great inhibition of osteoclastogenesis |  |
| behaved as CB2 receptor inverse agonists | COc1ccc(S(=O)(=O)N(Cc2ccc(N3CCCCC3)cc2)c2ccccc2)cc1 [Compound 47] |  |  |  |
